Most compounds without a hit are left out; they make up all but 2.6% or so of the library.
Apaf1 inhib: inhibitors of human Apaf-1 apoptosome; reconstituted apoptosome caspase-3 activity, DEVD-Rh110 fluorescence; AID 489030; inhibition, % at 20 µM; O14727; 330,000 compounds, 0.71% hits; active = inhibition of at least 40% at 20 µM
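Assay system: Apoptosome proteins | Medium: pH 7.5 Hepes buffer with CHAPS, BSA, DTT | Also added: Cytochrome c and DEVD-Rh110 substrate | Times: 30 min plus 50 min, RT | Detection: Rhodamine 110 fluorescence at Ex 480/Em 540 nm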
PRMT1 inh: inhibitors of human PRMT1; AID 652257; 370,000 compounds, 1.3% hits; recombinant PRMT1, activity-based probe fluorescence polarization; inhibition, % at 2.79 µM; Q99873;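 active = inhibition above about 21% made by adding two undisclosed values, limit read from the data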
TDP2 absorb: TDP2 (human) inhibition, absorbance primary screen; recombinant TDP2, T5PNP hydrolysis, p-nitrophenol absorbance 415 nm; O95551; 370,000 compounds, 0.34% hits; inhibition, % at 12.8 µM;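 active = inhibition above the mean of all tested compounds plus 3 SD, set per campaign, cut at about 25% in these data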
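Test system: human TDP2 enzyme; Input: 120 nM TDP2 per well; Buffer or medium: Mg2+-containing Tris-HCl buffer, pH 7.5; Reagent: 5 mM T5PNP; Dosing: 12.8 µM single point, 1% DMSO; Incubation: reaction 2 h, 37 °C; Detection: p-Nitrophenol epi absorbance; Read-out: % inhibition relative to enzyme-containing and enzyme-free wells; Replicates: single well per compound.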
PAD4 inh: inhibitors of human PAD4 | Q9UM07 | recombinant PAD4, RCA probe fluorescence polarization | inhibition, % at 6.36 µM | 330,000 compounds, 0.41% hits | AID 485272;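 active = percent inhibition above a cutoff equal to the mean of all tested compounds plus 3 SD, cut at about 15% in these data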
GSTO1 inh: counter-screen for RBBP9 inhibitors: inhibitors of human GSTO1 | recombinant GSTO1, activity-based probe fluorescence polarization | inhibition, % at 5.96 µM | 300,000 compounds, 1.1% hits | AID 1974;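 active = inhibition above the campaign mean inhibition plus 3 SD, cut at about 35% in these data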
GSTO1 inh conf: GSTO1 (human) inhibition, confirmation; inhibition, % at 5.96 µM; recombinant GSTO1, probe fluorescence polarization; 2,400 compounds, 54% hits; shares compounds with GSTO1 inh;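 active = inhibition above the primary screen's cutoff, its mean inhibition plus 3 SD, cut at about 35% in these data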;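 note: loss of polarization as inhibitors block binding of rhodamine sulfonate ester activity probe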
Numbers stand for hits; – = inactive; · = no result shown.

SMILES	Apaf1 inhib	PRMT1 inh	TDP2 absorb	PAD4 inh	GSTO1 inh	GSTO1 inh conf
N#CC(=C=[N-])c1nc2ccccc2nc1-[n+]1cccc(NC(=O)c2cccs2)c1	–	–	–	–	54	–
c1csc(C2Nc3cccc4cccc(c34)N2)c1	–	–	–	–	43.8	–
O=C(CCl)c1cc2c3c(c1)CC(=O)N3CCC2	–	–	–	–	52	67
COc1ccc(NC(=O)CSc2nnc(-c3n[nH]c4c3CCC4)n2N)cc1	·	–	–	·	·	·
Cc1n[nH]c(=S)n1/N=C/c1ccc(OCc2ccc(Cl)cc2)cc1	–	–	–	–	–	·
N/C(=C\C(=O)c1cc(Cl)ccc1O)C(Cl)(Cl)Cl	–	–	–	–	65	77
Cn1nnnc1SCC1=C(C(=O)O)N2C(=O)[C@@H](NC(=O)[C@H](O)c3ccccc3)[C@H]2SC1	–	·	·	–	–	·
CC(=O)Nc1nc(-c2ccc(Cl)cc2)nc(C)c1C(C)=O	–	–	–	–	44	–
COc1ccc(N2CCN(c3ccc(NC(=O)/C=C\C(=O)O)cc3)CC2)cc1	–	–	–	30.3	74.0	–
COC(=O)[C@]12C[C@H](CC(=O)N3CCSCC3)C(=O)N(CCC3=CCCCC3)C1=C[C@H](C(C)C)O[C@@H]2C1CC1	·	–	–	·	·	·
O=C(CSc1nc2[nH]ncc2c(=O)[nH]1)Nc1cccc(Cl)c1	–	–	–	–	–	·
COc1cccc(C(=O)NNC(=O)c2ccc3ccccc3c2O)c1	–	–	–	–	45	–
Nc1nc2cc3c(cc2cc1C(=O)NCCc1c[nH]c2ccccc12)OCO3	·	–	–	·	·	·
CCOC(=O)[C@]12CCCC=C1N(Cc1ccc(OC)cc1)C(=O)[C@@H]2CC(=O)N1CCC(c2ccccc2)CC1	·	–	–	·	·	·
CN1CCC(=C2c3ccccc3C(O)c3ccccc32)CC1 (stereo unspecified)	–	–	–	–	–	·
O=C(Nc1ccc2c(c1)OCO2)NC1(C(F)(F)F)Oc2ccccc2O1	–	22	–	–	48	–
CC(=O)Nc1ccc(-c2ccnc3c2CC(C)(C(=O)Nc2ccc(C(C)C)cc2)O3)cc1 (stereo unspecified)	·	–	–	·	·	·
CCOC(=O)Nc1nnc(-c2ccccc2OC)s1	–	–	–	–	–	·
CN(C)S(=O)(=O)c1cc(NC(=O)COC(=O)Cc2cccc3ccccc23)ccc1Cl	–	–	–	–	–	·
Fc1ccc(C2=CC(c3ccco3)n3ncnc3N2)cc1 (stereo unspecified)	–	·	·	–	–	·
C=CCN(CC#CC(=C)C)Cc1ccccc1	·	–	–	·	·	·
O=C1CC(c2ccc(O)c(O)c2)Oc2cc(O)cc(O)c21 (stereo unspecified)	–	–	–	–	43	–
CC(OC(=O)c1cc(O)c2ccccc2c1O)C(=O)Nc1ccc(C(N)=O)cc1 (stereo unspecified)	49	–	47	–	48	56
Nc1[nH]c(C(=O)c2ccccc2)c(-c2ccccc2C(F)(F)F)c1C(=O)NCc1ccc(F)cc1	·	–	–	·	·	·
CN1CCN(c2ccc(Cl)cc2NC(=O)CN2C(=O)NC(C)(c3ccccc3)C2=O)CC1 (stereo unspecified)	–	–	–	–	–	·
SMILES	Apaf1 inhib	PRMT1 inh	TDP2 absorb	PAD4 inh	GSTO1 inh	GSTO1 inh conf
COC(=O)[C@]12C[C@H](CC(=O)NCC3CCCCC3)C(=O)N(Cc3ccco3)C1=C[C@H](C(C)(C)C)O[C@@H]2C	·	–	–	·	·	·
CCN(Cc1ccccc1)S(=O)(=O)c1ccc(C(=O)N(CCCN(C)C)c2nc3c(F)cccc3s2)cc1	–	–	–	–	–	·
O=C(CCC(=O)c1ccc(F)cc1)Nc1cccc(S(=O)(=O)Nc2cccc(Cl)c2)c1	–	–	–	–	–	·
CCOc1ccc(/C=N/Nc2ccccc2)cc1	–	–	–	–	40.8	–
C#CCOCCOCCOCCNc1nc(N2CCOCC2)nc(N2CCN(C(=O)CCCCCCCCCCNC(=O)[C@H](CO)n3cc(CCCSC)nn3)CC2)n1	–	–	–	–	–	·
CCOc1ccc(/C(O)=C2/C(=O)C(=O)N(c3cc(C)on3)C2c2ccc(C(=O)OC)cc2)cc1 (stereo unspecified)	–	–	–	–	44	–
CC(=O)Oc1cc2cccc(OC(C)=O)c(=O)c2c(OC(C)=O)c1OC(C)=O	–	·	·	–	67	55
CC1=CC(=Nc2c(C)n(C)n(-c3ccccc3)c2=O)C=CC1=O	43.1	·	·	–	74.2	40.7
O=C(CCl)N1N=C(c2ccco2)CC1c1cccs1 (stereo unspecified)	·	·	·	–	85.3	99.1
C=C1N(c2cccc(Cl)c2)C(=O)OC1(C)C	–	–	–	–	–	·
Cc1ccc(C#CC[N+]2(CC#Cc3ccc(C)cc3)CCCCC2)cc1	–	–	–	–	–	·
Cc1ccccc1NC(=O)CSc1nnc(-c2ccco2)c(-c2ccco2)n1	–	·	·	–	55	–
Cc1c(Br)c([N+](=O)[O-])nn1CCCC(=O)Nc1c(C)n(C)n(-c2ccccc2)c1=O	–	–	–	–	–	·
Clc1cccc(Cl)c1C1Nc2cccc3cccc(c23)N1	–	31.3	–	–	47.2	–
CC(=O)N[C@@H](C)CCc1ccc(Oc2ccc(OC(C)C)nc2)cc1	·	–	–	·	·	·
CCCNC(=O)c1ccc2c(=O)n3c(-c4ccc(C)cc4)csc3nc2c1	–	–	–	–	46	–
CN(C)c1ccc(N=Cc2ccco2)cc1	–	·	·	20.5	73.4	–
Brc1cccc(C2Nc3cccc4cccc(c34)N2)c1	–	–	–	–	40	–
Cc1ccccc1OC1(C)CCN(Cc2ccc(-c3ccccn3)cc2)C1 (stereo unspecified)	·	–	–	·	·	·
CCC(=C(c1ccccc1)c1ccc(OCCN(C)C)cc1)c1ccccc1	·	–	–	·	·	·
CN1[C@H](Cc2ccccc2)COc2cc(N3CCCC3)ccc2S1(=O)=O	·	–	–	·	·	·
COc1ccc(/C=C2\SC(=O)N(CCNC(=O)C3=COCCO3)C2=O)cc1	–	–	–	–	42	–
O=C(NCc1ccccc1)c1ccccc1C(=O)c1ncc[nH]1	–	–	–	–	–	·
CCOC(=O)CNC(=O)N(C)[C@H]1C[C@H]2c3[nH]c4c(-c5cccc(C)c5)cccc4c3CCN2C(=O)[C@H]1[C@H](C)O	·	–	–	·	·	·
COc1cc(NCc2ccccc2)c2ncn(C(C)C)c2c1	–	–	–	–	·	·
SMILES	Apaf1 inhib	PRMT1 inh	TDP2 absorb	PAD4 inh	GSTO1 inh	GSTO1 inh conf
N#C/C(=C(/O)CCl)c1nc2ccccc2[nH]1	–	–	–	–	84	94
COc1cc2c(ccc3cc(OC)c(OC)c(O)c32)cc1O	–	–	–	–	55	45
O=C1C=CN(C2OC(CO)C(O)C2O)C(=O)C1 (stereo unspecified)	·	–	–	·	·	·
O=C1c2cc([N+](=O)[O-])cc3cc([N+](=O)[O-])cc(c23)C(=O)N1c1ccccn1	·	–	–	–	42.2	–
O=C(N/N=C/c1cccnc1)c1cc(O)c(O)c(O)c1	–	–	–	–	50.2	–
Cc1[nH]n(-c2ccccc2)c(=O)c1N=Nc1ccccc1C(=O)O	–	–	–	–	41	–

Compound activity deposited in PubChem by several laboratories.
